In ChEMBL document CHEMBL1135117, “Identification of potent and selective oxytocin antagonists. Part 2: further investigation of benzofuran derivatives” (Bioorg Med Chem Lett, 2002):

Experiments:
[1] = Compound was tested for its half life in dog; type: ADME, organism-based, Canis lupus familiaris; settings: in vivo
[2] = Bioavailability in dog; type: ADME, organism-based, Canis lupus familiaris; settings: in vivo
[3] = Compound was tested for plasma clearance in rat; type: ADME, organism-based
[4] = Compound was tested for plasma clearance in dog; type: ADME, organism-based, Canis lupus familiaris
[5] = Compound was tested for its half life in rat; type: ADME, organism-based; settings: in vivo
[6] = Bioavailability in rat; type: ADME, organism-based; settings: in vivo
Oxytocin receptor [7] = target: T1, Oxytocin receptor (Homo sapiens, UniProt P30559); assay: Displacement of 3[H]oxytocin from human oxytocin receptor
T1 sequence (P30559 whole entry): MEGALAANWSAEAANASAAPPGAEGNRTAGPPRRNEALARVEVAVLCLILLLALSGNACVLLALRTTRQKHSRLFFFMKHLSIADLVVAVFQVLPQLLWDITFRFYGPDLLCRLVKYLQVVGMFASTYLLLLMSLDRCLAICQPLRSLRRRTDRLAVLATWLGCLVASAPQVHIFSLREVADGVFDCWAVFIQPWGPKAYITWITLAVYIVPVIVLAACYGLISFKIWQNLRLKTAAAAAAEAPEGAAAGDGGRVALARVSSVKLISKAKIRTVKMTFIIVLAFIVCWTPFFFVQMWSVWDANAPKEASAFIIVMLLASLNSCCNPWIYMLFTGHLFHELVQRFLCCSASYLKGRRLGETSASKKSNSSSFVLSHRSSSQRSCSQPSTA

Vasopressin V1a receptor = Vasopressin V1a receptor (Homo sapiens, UniProt P37288); assay: Compound was tested for its ability to displace vasopressin from human Vasopressin V1a receptor
Sequence of Vasopressin V1a receptor (P37288 whole entry): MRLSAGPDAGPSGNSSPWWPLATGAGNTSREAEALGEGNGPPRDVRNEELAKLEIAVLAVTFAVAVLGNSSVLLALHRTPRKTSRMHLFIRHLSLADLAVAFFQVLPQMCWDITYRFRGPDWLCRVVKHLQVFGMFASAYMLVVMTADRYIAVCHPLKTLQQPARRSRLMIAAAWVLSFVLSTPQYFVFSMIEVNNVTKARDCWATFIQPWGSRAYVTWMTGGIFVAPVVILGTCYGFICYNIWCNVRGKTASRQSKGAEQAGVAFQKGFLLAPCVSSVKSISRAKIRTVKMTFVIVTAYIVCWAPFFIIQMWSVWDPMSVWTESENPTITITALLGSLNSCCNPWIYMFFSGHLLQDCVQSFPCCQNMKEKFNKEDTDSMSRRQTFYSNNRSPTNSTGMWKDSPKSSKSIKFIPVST

[8] = target: T2, Oxytocin receptor (Homo sapiens) (UniProt P30559); assay: Tested for ratio of displacement of 3H oxytocin from human OT in presence and absence of 50 mg/mL human serum albumin
T2 sequence (whole entry): T1 sequence (P30559 whole entry)
How it was run: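 Displacement of [3H]oxytocin from human OT receptor, with IC50 measured with and without 50 mg/mL human serum albumin. The radioligand was made up in buffer containing 100 mg/mL HSA, a pre-dilution level. The value is the ratio of the IC50 with HSA to the IC50 without HSA.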

Albumin = Albumin (Homo sapiens, UniProt P02768); assay: Compound was tested for Serum albumin binding
Sequence of Albumin (P02768 whole entry): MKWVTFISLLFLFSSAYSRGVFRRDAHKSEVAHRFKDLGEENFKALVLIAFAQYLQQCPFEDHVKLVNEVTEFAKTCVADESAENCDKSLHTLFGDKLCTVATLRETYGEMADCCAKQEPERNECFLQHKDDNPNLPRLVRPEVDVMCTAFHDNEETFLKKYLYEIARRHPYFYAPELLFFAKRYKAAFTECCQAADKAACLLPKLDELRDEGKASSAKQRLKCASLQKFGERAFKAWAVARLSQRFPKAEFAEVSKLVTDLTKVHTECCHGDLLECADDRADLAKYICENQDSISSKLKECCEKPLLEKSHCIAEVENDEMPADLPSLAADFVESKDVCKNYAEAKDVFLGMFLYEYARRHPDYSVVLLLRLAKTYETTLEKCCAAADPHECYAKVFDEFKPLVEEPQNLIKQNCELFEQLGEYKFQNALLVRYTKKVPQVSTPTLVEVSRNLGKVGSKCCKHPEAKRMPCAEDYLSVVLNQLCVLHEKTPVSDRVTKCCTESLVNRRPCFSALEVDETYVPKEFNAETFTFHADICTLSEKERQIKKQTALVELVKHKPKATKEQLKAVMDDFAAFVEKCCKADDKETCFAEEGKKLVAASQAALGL

[9] = Tested for the pharmacokinetic parameter in rat and expressed as area under curve; type: ADME, organism-based; design: concentration or dose not given beside the values; settings: in vivo
[10] = Clearance in rat; type: ADME, organism-based; settings: in vivo
[11] = Tested for plasma clearance in dog; type: ADME, organism-based, Canis lupus familiaris
[12] = Compound was tested for lipophilicity; type: physicochemical; settings: octanol/water
Oxytocin receptor [13] = target: T3, Oxytocin receptor (Rattus norvegicus, UniProt P70536); assay: Compound was tested for displacement of 3[H] oxytocin from rat OT receptor (in vitro)
T3 sequence (P70536 whole entry): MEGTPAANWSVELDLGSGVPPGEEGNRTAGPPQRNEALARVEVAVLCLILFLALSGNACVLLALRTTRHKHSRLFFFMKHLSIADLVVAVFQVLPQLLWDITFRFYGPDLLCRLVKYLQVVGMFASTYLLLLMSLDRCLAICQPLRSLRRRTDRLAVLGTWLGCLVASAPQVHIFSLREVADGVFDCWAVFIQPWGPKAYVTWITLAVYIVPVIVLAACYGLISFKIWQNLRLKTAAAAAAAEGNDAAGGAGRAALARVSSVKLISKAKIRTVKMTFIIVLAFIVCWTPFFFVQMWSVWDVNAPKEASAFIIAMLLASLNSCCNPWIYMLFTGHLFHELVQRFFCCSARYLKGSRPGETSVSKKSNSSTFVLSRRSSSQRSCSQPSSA
How it was run: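 Myometrium from rats that littered within 2 h, homogenised in sucrose buffer; membrane fraction pelleted at 48,000g, 4 °C. Filtration binding with [3H]oxytocin at 1 nM in 50 mM HEPES, 10 mM MgCl2, pH 7.4, plus competing ligand. Incubation 1 h at room temperature, then GF/C filtration, ice-cold buffer washes, scintillation counting of bound label.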

Rattus norvegicus = species: Rattus norvegicus; assay: Serum concentration for 50% inhibition of uterine contractility response to oxytocin in rat; type: functional, organism-based
How it was run: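 Adult female AHA rats pre-treated 18 h with diethylstilboestrol (250 µg/kg ip, corn oil), anaesthetised with pentobarbitone (60 mg/kg ip); uterine tension ~2 g. OT 0.3 µg/kg iv given 3–180 min after a single iv bolus of antagonist (DMSO/PEG200/water 20:50:30). Response = 10-min area under the contraction–time curve. Plasma drug measured by mass spectrometry in serial blood samples.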

[14] = Tested for lipophilicity; type: physicochemical; settings: octanol/water
[15] = Compound was tested for half life in dog; type: ADME, organism-based, Canis lupus familiaris; settings: in vivo
[16] = Compound was tested for its lipophilicity; type: physicochemical; settings: octanol/water

O=C(Cn1cnc(C(F)(F)F)cc1=O)NCc1cc2cc(C(=O)N3CCC(N4C(=O)OCc5ccccc54)CC3)ccc2o1
half-life [1]: 1.6 h
bioavailability [2]: 34%
clearance [3]: 20 mL/min/kg
clearance [4]: 6 mL/min/kg
half-life [5]: 0.8 h
bioavailability [6]: 14%
Ki (Oxytocin receptor [7]): 3.98 nM
Ki (Vasopressin V1a receptor): 3980 nM

O=C(Cn1ccc(-c2ccccc2)nc1=O)NCc1cc2cc(C(=O)N3CCC(N4C(=O)OCc5ccccc54)CC3)ccc2o1
half-life [1]: 1.3 h
clearance [4]: 9 mL/min/kg
Ki (Oxytocin receptor [7]): 1 nM

O=C(c1ccc2oc(CN3CCC[C@@H](n4cc(C(F)(F)F)ccc4=O)C3)cc2c1)N1CCC(N2C(=O)OCc3ccccc32)CC1
bioavailability [2]: 2%
clearance [3]: 28 mL/min/kg
half-life [5]: 0.6 h
Ki (Oxytocin receptor [7]): 25.1 nM
HSA shift [8]: 222
Binding (Albumin): 96%
AUC [9]: 150 ng·h/mL

O=C(c1ccc2oc(-c3cccc(Cn4cc(C(F)(F)F)ccc4=O)c3)cc2c1)N1CCC(N2C(=O)OCc3ccccc32)CC1
clearance [3]: 7 mL/min/kg
half-life [5]: 2.2 h
bioavailability [6]: > 45%
Ki (Oxytocin receptor [7]): 794 nM
Binding (Albumin): 98%
AUC [9]: 5700 ng·h/mL

COc1cccn(CC(=O)NCc2cc3cc(C(=O)N4CCC(N5C(=O)OCc6ccccc65)CC4)ccc3o2)c1=O
half-life [1]: 1.1 h
bioavailability [2]: 68%
clearance [3]: 22 mL/min/kg
clearance [4]: 19 mL/min/kg
half-life [5]: 1.2 h
bioavailability [6]: 3%
Ki (Oxytocin receptor [7]): 2.51 nM
Ki (Vasopressin V1a receptor): 1580 nM

O=C(c1ccc2oc(CN3CCC(n4cc(C(F)(F)F)ccc4=O)CC3)cc2c1)N1CCC(N2C(=O)OCc3ccccc32)CC1
clearance [10]: 6 mL/min/kg
half-life [5]: 1.7 h
bioavailability [6]: 79%
Ki (Oxytocin receptor [7]): 794 nM
HSA shift [8]: 4
Binding (Albumin): 93%
AUC [9]: 12000 ng·h/mL

O=C(Cn1cc(C(F)(F)F)ccc1=O)NCc1cc2cc(C(=O)N3CCC(N4C(=O)OCc5cc(F)ccc54)CC3)ccc2o1
clearance [3]: 17 mL/min/kg
half-life [5]: 0.9 h
bioavailability [6]: 18%
Ki (Oxytocin receptor [7]): 6.31 nM

Cn1c(CNC(=O)Cn2cc(C(F)(F)F)ccc2=O)cc2ccc(C(=O)N3CCC(N4C(=O)OCc5ccccc54)CC3)cc21
Ki (Oxytocin receptor [7]): 50.1 nM

O=C(Cn1cc(C(F)(F)F)ccc1=O)NCc1nc2cc(C(=O)N3CCC(N4C(=O)OCc5ccccc54)CC3)ccc2s1
Ki (Oxytocin receptor [7]): 79.4 nM

O=C(c1ccc2oc(-c3cccc(Cn4cc(C(F)(F)F)ccc4=O)n3)cc2c1)N1CCC(N2C(=O)OCc3ccccc32)CC1
clearance [3]: 12 mL/min/kg
half-life [5]: 1.2 h
bioavailability [6]: 22%
Ki (Oxytocin receptor [7]): 10 nM
HSA shift [8]: 87
Binding (Albumin): 98%
AUC [9]: 1500 ng·h/mL

O=C(Cn1ccc2ccccc2c1=O)NCc1cc2cc(C(=O)N3CCC(N4C(=O)OCc5ccccc54)CC3)ccc2o1
half-life [1]: 1.1 h
clearance [3]: 10 mL/min/kg
clearance [4]: 6 mL/min/kg
half-life [5]: 0.8 h
bioavailability [6]: 17%
Ki (Oxytocin receptor [7]): 6.31 nM

O=C(Cn1cc(C(F)(F)F)ccc1=O)NCc1cc2cc(C(=O)N3CCC(N4C(=O)CCc5ccccc54)CC3)ccc2o1
clearance [3]: 13 mL/min/kg
half-life [5]: 1.1 h
bioavailability [6]: 44%
Ki (Oxytocin receptor [7]): 25.1 nM

O=C(Cn1ccccc1=O)NCc1cc2cc(C(=O)N3CCC(N4C(=O)OCc5ccccc54)CC3)ccc2o1
half-life [1]: 0.5 h
clearance [4]: 34 mL/min/kg
Ki (Oxytocin receptor [7]): 6.31 nM

O=C(Cn1cc(C(F)(F)F)ccc1=O)NCc1cc2ccc(C(=O)N3CCC(N4C(=O)OCc5ccccc54)CC3)cc2o1
Ki (Oxytocin receptor [7]): 100 nM

O=C(Cn1cc(C(F)(F)F)ccc1=O)NCc1cc2cc(C(=O)N3CCC(N4C(=O)OCc5ccccc54)CC3)ccc2o1
half-life [1]: 1.5 h
clearance [11]: 8 mL/min/kg
bioavailability [2]: 51%
clearance [3]: 10 mL/min/kg
half-life [5]: 1 h
bioavailability [6]: 16%
logD [12]: 2.16
IC50 (Oxytocin receptor [13]): 3040 nM
Ki (Oxytocin receptor [7]): 2 nM
HSA shift [8]: 46
IC50 (Rattus norvegicus): 20 nM
Binding (Albumin): 96.2%
Ki (Vasopressin V1a receptor): 1260 nM

O=C(Cn1cc(C(F)(F)F)ccc1=O)NCc1cc2cc(C(=O)N3CCC(N4C(=O)OCc5ccccc54)CC3)cnc2o1
clearance [3]: 26 mL/min/kg
half-life [5]: 0.6 h
bioavailability [6]: 2%
logD [14]: 1.85
IC50 (Oxytocin receptor [13]): 744 nM
Ki (Oxytocin receptor [7]): 3.16 nM
HSA shift [8]: 19
IC50 (Rattus norvegicus): 20 nM
Binding (Albumin): 86.2%

O=C(Cn1ccc(N2CCOCC2)nc1=O)NCc1cc2cc(C(=O)N3CCC(N4C(=O)OCc5ccccc54)CC3)ccc2o1
half-life [1]: 1.2 h
bioavailability [2]: 2%
clearance [3]: 17 mL/min/kg
clearance [4]: 11 mL/min/kg
half-life [5]: 0.8 h
bioavailability [6]: < 1%
Ki (Oxytocin receptor [7]): 0.501 nM

O=C(Cn1cc(C(F)(F)F)ccc1=O)NCc1cc2cc(C(=O)N3CCC(N4C(=O)OCc5ccc(F)cc54)CC3)ccc2o1
Ki (Oxytocin receptor [7]): 6.31 nM

O=C(Cn1cc(C(F)(F)F)ccc1=O)NCc1nc2ccc(C(=O)N3CCC(N4C(=O)OCc5ccccc54)CC3)cc2s1
Ki (Oxytocin receptor [7]): 10 nM

O=C(c1ccc2oc(-c3cc(Cn4cc(C(F)(F)F)ccc4=O)ccn3)cc2c1)N1CCC(N2C(=O)OCc3ccccc32)CC1
Ki (Oxytocin receptor [7]): > 3160 nM
Binding (Albumin): 96%

O=C(c1ccc2oc(-c3cncc(Cn4cc(C(F)(F)F)ccc4=O)c3)cc2c1)N1CCC(N2C(=O)OCc3ccccc32)CC1
clearance [3]: 7 mL/min/kg
half-life [5]: 1.4 h
bioavailability [6]: 41%
Ki (Oxytocin receptor [7]): 63.1 nM
HSA shift [8]: 17
Binding (Albumin): 96%
AUC [9]: 5400 ng·h/mL

Cn1ncc2c(=O)n(CC(=O)NCc3cc4cc(C(=O)N5CCC(N6C(=O)OCc7ccccc76)CC5)ccc4o3)cnc21
half-life [1]: 1 h
bioavailability [2]: 36%
clearance [4]: 11 mL/min/kg
Ki (Oxytocin receptor [7]): 1.26 nM

O=C(Cn1cc(C(F)(F)F)ccc1=O)NCc1cc2cc(C(=O)N3CCC(N4C(=O)OCc5c(F)cccc54)CC3)ccc2o1
Ki (Oxytocin receptor [7]): 100 nM

O=C(Cn1cc(C(F)(F)F)ccc1=O)NCc1cc2cc(C(=O)N3CCC(N4C(=O)OCc5ccccc54)CC3)c(F)cc2o1
clearance [3]: 21 mL/min/kg
half-life [5]: 1.3 h
bioavailability [6]: 15%
Ki (Oxytocin receptor [7]): 7.94 nM

CCOc1ccn(CC(=O)NCc2cc3cc(C(=O)N4CCC(N5C(=O)OCc6ccccc65)CC4)ccc3o2)c(=O)n1
half-life [15]: 1.9 h
clearance [11]: 12 mL/min/kg
bioavailability [2]: 43%
clearance [3]: 35 mL/min/kg
half-life [5]: 0.8 h
bioavailability [6]: 2%
Ki (Oxytocin receptor [7]): 2 nM
Ki (Vasopressin V1a receptor): 1580 nM

O=C(c1ccc2oc(CN3CCCC[C@H]3Cn3cc(C(F)(F)F)ccc3=O)cc2c1)N1CCC(N2C(=O)OCc3ccccc32)CC1
Ki (Oxytocin receptor [7]): 10 nM
HSA shift [8]: 90
Binding (Albumin): 98%

COc1cc(OC2CCN(C(C)=O)CC2)ccc1C(=O)N1CCC(N2C(=O)OCc3ccccc32)CC1
half-life [1]: 1.1 h
bioavailability [2]: 29%
clearance [3]: 51 mL/min/kg
clearance [4]: 13 mL/min/kg
half-life [5]: 1.1 h
bioavailability [6]: 55%
logD [16]: 1.66
Ki (Oxytocin receptor [7]): 6.31 nM
IC50 (Rattus norvegicus): 25 nM
Binding (Albumin): 83.7%
Ki (Vasopressin V1a receptor): > 2000 nM

O=C(Cn1cc(C(F)(F)F)ccc1=O)NCc1cc2cc(C(=O)N3CCC(N4C(=O)OCc5cccc(F)c54)CC3)ccc2o1
clearance [3]: 11 mL/min/kg
half-life [5]: 1.2 h
bioavailability [6]: 67%
Ki (Oxytocin receptor [7]): 7.94 nM

O=C(Cn1cc(C(F)(F)F)ccc1=O)NCc1cc2cc(C(=O)N3CCC(N4C(=O)OCc5ccc(Cl)cc54)CC3)ccc2o1
clearance [3]: 21 mL/min/kg
half-life [5]: 1 h
bioavailability [6]: 35%
Ki (Oxytocin receptor [7]): 3.16 nM
